Measured values published in ChEMBL document CHEMBL1782009, “Synthesis and characterization of new types of halogenated and alkylated imidazolidineiminothiones and a comparative study of their antitumor, antibacterial, and antifungal activities” (Eur J Med Chem, 2011).
≈ marks a conversion by molar mass, not a printed value.

How the values were obtained:
HEp-2 [1] = assay: Cytotoxicity against human Hep2 cells assessed as surviving fraction at 12.5 ug/ml after 48 hrs by SRB assay relative to control; type: functional
Outline: (§1)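 SRB assay per Skehan: compounds at 5.0, 12.5, 25 and 50 were added to cell monolayers in triplicate wells per dose for 48 h at 37 °C, 5% CO2. Cells were then fixed and stained with SRB, excess stain was removed with acetic acid, and bound dye was recovered in Tris EDTA. Surviving fraction was plotted against concentration, and IC50 was read from the dose–response curves.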

HeLa [2] = assay: Cytotoxicity against human HeLa cells assessed as surviving fraction at 5 ug/ml after 48 hrs by SRB assay relative to control; type: functional; outline: as §1
Aspergillus flavus [3] = assay: Antifungal activity against Aspergillus flavus at 5 mg/ml by agar disc diffusion method; type: functional; details: read-out: DIZ
HCT-116 [4] = assay: Cytotoxicity against human HCT116 cells assessed as surviving fraction at 5 ug/ml after 48 hrs by SRB assay relative to control; type: functional; outline: as §1
HCT-116 [5] = assay: Cytotoxicity against human HCT116 cells after 48 hrs by SRB assay; type: functional, cell-based; details: HCT-116, 48 h; outline: as §1
HCT-116 [6] = assay: Cytotoxicity against human HCT116 cells assessed as surviving fraction at 25 ug/ml after 48 hrs by SRB assay relative to control; type: functional; outline: as §1
Micrococcus luteus [7] = assay: Antibacterial activity against Sarcina lutea ATCC 934 at 5 mg/ml after 24 hrs by agar disc diffusion method; type: functional; details: ATCC 934, 24 h, read-out: DIZ
Outline: (§2)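 Agar well-diffusion using 1 cm wells, each loaded with 100 of compound solution (5 mg/mL in DMF). Bacteria were maintained on nutrient agar and plated as a standard suspension. Plates were incubated 24 h at 35 °C, and inhibition zone diameters were measured.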

Escherichia coli [8] = assay: Antibacterial activity against Escherichia coli NCTC 10416 at 5 mg/ml after 24 hrs by agar disc diffusion method; type: functional; details: NCTC 10416, 24 h, read-out: DIZ; outline: as §2
HeLa [9] = assay: Cytotoxicity against human HeLa cells assessed as surviving fraction at 12.5 ug/ml after 48 hrs by SRB assay relative to control; type: functional; outline: as §1
HeLa [10] = assay: Cytotoxicity against human HeLa cells after 48 hrs by SRB assay; type: functional, cell-based; outline: as §1
HepG2 [11] = assay: Cytotoxicity against human HepG2 cells after 48 hrs by SRB assay; type: functional, cell-based; details: HepG2, 48 h; outline: as §1
Staphylococcus aureus [12] = assay: Antibacterial activity against Staphylococcus aureus NCTC 7447 at 5 mg/ml after 24 hrs by agar disc diffusion method; type: functional; details: NCTC 7447, 24 h, read-out: DIZ; outline: as §2
MCF7 [13] = assay: Cytotoxicity against human MCF7 cells after 48 hrs by SRB assay; type: functional, cell-based; details: MCF7, 48 h; outline: as §1
MCF7 [14] = assay: Cytotoxicity against human MCF7 cells assessed as surviving fraction at 25 ug/ml after 48 hrs by SRB assay relative to control; type: functional; outline: as §1
HepG2 [15] = assay: Cytotoxicity against human HepG2 cells assessed as surviving fraction at 25 ug/ml after 48 hrs by SRB assay relative to control; type: functional; outline: as §1
MCF7 [16] = assay: Cytotoxicity against human MCF7 cells assessed as surviving fraction at 50 ug/ml after 48 hrs by SRB assay relative to control; type: functional; outline: as §1
[17] = Antitumor activity against mouse EAC cells assessed as inhibition of cell viability at 100 ug/ml by Trypan blue assay; type: functional; details: Ehrlich
Outline: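 EAC cells were taken by needle aspiration of ascitic fluid from preinoculated mice and diluted 1:10 in saline. Then 0.1 mL of cell suspension, 0.8 mL RPMI 1640 and 0.1 mL compound were incubated 2 h at 37 °C. Dead cells were counted by trypan blue exclusion, and % non-viable = non-viable/total cells × 100.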

HCT-116 [18] = assay: Cytotoxicity against human HCT116 cells assessed as surviving fraction at 12.5 ug/ml after 48 hrs by SRB assay relative to control; type: functional; outline: as §1
HepG2 [19] = assay: Cytotoxicity against human HepG2 cells assessed as surviving fraction at 5 ug/ml after 48 hrs by SRB assay relative to control; type: functional; outline: as §1
HeLa [20] = assay: Cytotoxicity against human HeLa cells assessed as surviving fraction at 50 ug/ml after 48 hrs by SRB assay relative to control; type: functional; outline: as §1
HEp-2 [21] = assay: Cytotoxicity against human Hep2 cells assessed as surviving fraction at 50 ug/ml after 48 hrs by SRB assay relative to control; type: functional; outline: as §1
MCF7 [22] = assay: Cytotoxicity against human MCF7 cells assessed as surviving fraction at 12.5 ug/ml after 48 hrs by SRB assay relative to control; type: functional; outline: as §1
HEp-2 [23] = assay: Cytotoxicity against human Hep2 cells assessed as surviving fraction at 5 ug/ml after 48 hrs by SRB assay relative to control; type: functional; outline: as §1
MCF7 [24] = assay: Cytotoxicity against human MCF7 cells assessed as surviving fraction at 5 ug/ml after 48 hrs by SRB assay relative to control; type: functional; outline: as §1
HEp-2 [25] = assay: Cytotoxicity against human Hep2 cells assessed as surviving fraction at 25 ug/ml after 48 hrs by SRB assay relative to control; type: functional; outline: as §1
HepG2 [26] = assay: Cytotoxicity against human HepG2 cells assessed as surviving fraction at 50 ug/ml after 48 hrs by SRB assay relative to control; type: functional; outline: as §1
HCT-116 [27] = assay: Cytotoxicity against human HCT116 cells assessed as surviving fraction at 50 ug/ml after 48 hrs by SRB assay relative to control; type: functional; outline: as §1
HEp-2 [28] = assay: Cytotoxicity against human Hep2 cells after 48 hrs by SRB assay; type: functional, cell-based; details: HEp-2, 48 h; outline: as §1
Bacillus subtilis [29] = assay: Antibacterial activity against Bacillus subtilis NCTC 1040 at 5 mg/ml after 24 hrs by agar disc diffusion method; type: functional; details: NCTC 1040, 24 h, read-out: DIZ; outline: as §2
Candida albicans [30] = assay: Antifungal activity against Candida albicans IMRU 3669 at 5 mg/ml by agar disc diffusion method; type: functional; details: read-out: DIZ
HepG2 [31] = assay: Cytotoxicity against human HepG2 cells assessed as surviving fraction at 12.5 ug/ml after 48 hrs by SRB assay relative to control; type: functional; outline: as §1
HeLa [32] = assay: Cytotoxicity against human HeLa cells assessed as surviving fraction at 25 ug/ml after 48 hrs by SRB assay relative to control; type: functional; outline: as §1
Aspergillus flavus [33] = assay: Antifungal activity against Aspergillus flavus after 72 hrs by macrotube dilution method; type: functional
Outline: (§3)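 Macrotube twofold dilution following CLSI guidelines, with 15 tubes per organism. Tube 1 held 2 mg compound in 2.0 mL DMF and tubes 2–14 held 1.0 mL broth; 1.0 mL was carried serially, and tube 15 was the control. Colonies were suspended in 5.0 mL broth, then 0.2 mL was diluted into 40 mL, and 1.0 mL was added per tube. Bacteria were grown in nutrient broth at 37 °C overnight; fungi in Czapek's Dox at 30 °C for 72 h.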

Escherichia coli [34] = assay: Bactericidal activity against Escherichia coli NCTC 10416 by broth microtiter MIC test; type: functional
Aspergillus flavus [35] = assay: Fungicidal activity against Aspergillus flavus by broth microtiter MIC test; type: functional
Bacillus subtilis [36] = assay: Bactericidal activity against Bacillus subtilis NCTC 1040 by broth microtiter MIC test; type: functional
Micrococcus luteus [37] = assay: Antibacterial activity against Sarcina lutea ATCC 934 by macrotube dilution method; type: functional; outline: as §3
Staphylococcus aureus [38] = assay: Bactericidal activity against Staphylococcus aureus NCTC 7447 by broth microtiter MIC test; type: functional
Candida albicans [39] = assay: Antifungal activity against Candida albicans IMRU 3669 after 72 hrs by macrotube dilution method; type: functional; details: IMRU 3669, 72 h; outline: as §3
Staphylococcus aureus [40] = assay: Antibacterial activity against Staphylococcus aureus NCTC 7447 by macrotube dilution method; type: functional; outline: as §3
Escherichia coli [41] = assay: Antibacterial activity against Escherichia coli NCTC 10416 by macrotube dilution method; type: functional; outline: as §3
Bacillus subtilis [42] = assay: Antibacterial activity against Bacillus subtilis NCTC 1040 by macrotube dilution method; type: functional; outline: as §3
Micrococcus luteus [43] = assay: Bactericidal activity against Sarcina lutea ATCC 934 by broth microtiter MIC test; type: functional
Candida albicans [44] = assay: Fungicidal activity against Candida albicans IMRU 3669 by broth microtiter MIC test; type: functional

Row | Compound | Activity (HEp-2 [1]) | Activity (HeLa [2]) | zone of inhibition at 5000 µg/mL (Aspergillus flavus [3]) [mm] | Activity (HCT-116 [4]) | IC50 (HCT-116 [5]) [µg/mL] | Activity (HCT-116 [6]) | zone of inhibition at 5000 µg/mL (Micrococcus luteus [7]) [mm] | zone of inhibition at 5000 µg/mL (Escherichia coli [8]) [mm] | Activity (HeLa [9]) | IC50 (HeLa [10]) [µg/mL] | IC50 (HepG2 [11]) [µg/mL] | zone of inhibition at 5000 µg/mL (Staphylococcus aureus [12]) [mm] | IC50 (MCF7 [13]) [µg/mL] | Activity (MCF7 [14]) | Activity (HepG2 [15]) | Activity (MCF7 [16]) | inhibition at 100 µg/mL [17] [%] | Activity (HCT-116 [18]) | zone of inhibition at 5000 µg/mL (Bacillus subtilis [29]) [mm] | zone of inhibition at 5000 µg/mL (Candida albicans [30]) [mm] | also measured
1 | N=C1C(=S)N(c2ccc(Cl)cc2)C(=O)N1Cc1ccccc1 | 0.22 | 0.44 | 18 | 0.24 | 4.19 (≈ 12.7 µM) | 0.16 | 20 | 22 | 0.18 | 9.68 (≈ 29.4 µM) | 4.34 (≈ 13.2 µM) | 21 | 4.65 (≈ 14.1 µM) | 0.16 | 0.21 | 0.2 | 80 | 0.22 | 21 | 22 | Activity (HepG2 [19]): 0.45; Activity (HeLa [20]): 0.33; Activity (HEp-2 [21]): 0.28; Activity (MCF7 [22]): 0.12; Activity (HEp-2 [23]): 0.24; Activity (MCF7 [24]): 0.49; Activity (HEp-2 [25]): 0.16; Activity (HepG2 [26]): 0.3; Activity (HCT-116 [27]): 0.28; IC50 (HEp-2 [28]): 3.28 µg/mL (≈ 9.95 µM); Activity (HepG2 [31]): 0.22; Activity (HeLa [32]): 0.29
2 | N=C1C(=S)N(c2ccccc2)C(=O)N1Cc1ccccc1 |  |  | 17 |  |  |  | 20 | 23.5 |  |  |  | 22 |  |  |  |  | 60 |  | 21.5 | 24 | MIC (Aspergillus flavus [33]): 250 µg/mL (≈ 846 µM); MBC (Escherichia coli [34]): 16.1 µg/mL (≈ 54.5 µM); MFC (Aspergillus flavus [35]): 250 µg/mL (≈ 846 µM); MBC (Bacillus subtilis [36]): 64.5 µg/mL (≈ 218 µM); MIC (Micrococcus luteus [37]): 32.3 µg/mL (≈ 109 µM); MBC (Staphylococcus aureus [38]): 64.5 µg/mL (≈ 218 µM); MIC (Candida albicans [39]): 64.5 µg/mL (≈ 218 µM); MIC (Staphylococcus aureus [40]): 64.5 µg/mL (≈ 218 µM); MIC (Escherichia coli [41]): 16.1 µg/mL (≈ 54.5 µM); MIC (Bacillus subtilis [42]): 64.5 µg/mL (≈ 218 µM); MBC (Micrococcus luteus [43]): 32.3 µg/mL (≈ 109 µM); MFC (Candida albicans [44]): 64.5 µg/mL (≈ 218 µM)
3 | COc1ccc(N2C(=N)C(=S)N(c3ccc(OC)cc3OC)C2=O)cc1 | 0.2 | 0.21 | 17 | 0.35 | 3.73 (≈ 10 µM) | 0.19 | 24 | 24.5 | 0.16 | 3.12 (≈ 8.4 µM) | 4.34 (≈ 11.7 µM) | 20 | 3.28 (≈ 8.83 µM) | 0.18 | 0.19 | 0.27 | 80 | 0.26 | 20 | 22 | Activity (HepG2 [19]): 0.42; Activity (HeLa [20]): 0.23; Activity (HEp-2 [21]): 0.28; Activity (MCF7 [22]): 0.17; Activity (HEp-2 [23]): 0.36; Activity (MCF7 [24]): 0.25; Activity (HEp-2 [25]): 0.21; Activity (HepG2 [26]): 0.23; Activity (HCT-116 [27]): 0.29; IC50 (HEp-2 [28]): 3.89 µg/mL (≈ 10.5 µM); Activity (HepG2 [31]): 0.28; Activity (HeLa [32]): 0.17
